Results pooled from the literature.
Target: Dual specificity tyrosine-phosphorylation-regulated kinase 1A (DYRK1A, Homo sapiens, UniProt Q13627)
Method: competition with immobilised ligand

| SMILES | effect on | concentration | remaining binding [%] |
| --- | --- | --- | --- |
| CNC(=O)[C@@H]1CC[C@@H](n2c(-c3ccc4cnccc4c3)nc3ccc(C(=O)NCc4cccc(C(N)=O)c4)cc32)C1 | binding | 1 µM | 100 |
| Cc1noc([C@H]2C[C@@H](c3ccc(C(F)(F)F)cc3)CN(C(=O)N3CCS(=O)(=O)C3)C2)n1 | cell-free assay | 1 µM | 100 |
| O=C(NCC1CCOCC1)c1n[nH]cc1NC(=O)c1c(F)cccc1F | binding | 1 µM | 0.4 |
| Nc1ncc2c(n1)-c1c([nH]c3ccc(C#CC4CC4)cc13)CCCC2 | binding | 1 µM | 100 |
| C=CC(=O)N1CCC(C(=O)NCC(=O)N2CCN(c3nc(-c4cnc(N)nc4C(F)F)nc(N4CCOCC4)n3)CC2)CC1 | binding | 1 µM | 94 |
| O=C(c1ccc(Nc2ncc(Cl)c(-c3cc4ccccc4s3)n2)cc1)N1CCC(N2CCCC2)CC1 | binding | 1 µM | 11 |
| CN([C@@H]1CCc2c(CC(=O)O)c3ccccc3n2C1)S(=O)(=O)c1ccc(F)cc1 | cell-free assay | 1 µM | 69 |
| O=C(c1ccc(Nc2ncc(Cl)c(-c3ccc(Cl)s3)n2)cc1)N1CCC(N2CCCC2)CC1 | binding | 1 µM | 1.8 |
| O=C(O)[C@H]1[C@H](Cn2nnc3ccccc3c2=O)CC[C@@H]1C(=O)c1ccc(OCCC2CCOCC2)cc1 | cell-free assay | 1 µM | 85 |
| O=C(NCCCN1CCOCC1)c1ccc(Nc2nccc(-c3cc4ccccc4s3)n2)cc1 | binding | 1 µM | 41 |
| Cc1c(C(=O)O)cc(-c2ccc(C3CCNCC3)cc2)c2ccc(-c3ccc(C(F)(F)F)cc3)cc12 | cell-free assay | 1 µM | 100 |
| CCN1CCN(Cc2ccc(C(=O)Nc3ccc(C)c(Oc4ccc5c(c4)CC(=O)N5)c3)cc2C(F)(F)F)CC1 | binding | 1 µM | 96 |
| COC(=O)Nc1nc2ccc(C(=O)c3ccccc3)cc2[nH]1 | cell-free assay | 10 µM | 34 |
